Test results reported in ChEMBL document CHEMBL1121423, “2,4-Dihydro-6-phenyl-1H-s-triazolo[4,3-a][1,4]benzoidiazepin-1-ones with antianxiety and antidepressant activity” (1980).

Assays:
Assay type in all cases: functional
Mus musculus [1] = species on record: Mus musculus; assay: Effect on the antagonism of oxotremorine-induced hypothermia (OX)
Outline: (§1)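 Male albino CF-1 mice, 18-22 g. Compounds were dissolved or suspended in 0.25% aqueous methylcellulose and given intraperitoneally to groups of four or six mice per dose, at multiple dose levels. ED50 was calculated by the Spearman-Karber method.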

Mus musculus [2] = species on record: Mus musculus; assay: Effect of test compound on the potentiation of apomorphine-induced gnawing (AG) in aggregated mice; outline: as §1
Mus musculus [3] = species on record: Mus musculus; assay: Effect on the antagonism of bicuculline-induced tonic-extensor convulsions (B); outline: as §1
Mus musculus [4] = species on record: Mus musculus; assay: Effect on the antagonism of nicotine-induced death (D); outline: as §1
Mus musculus [5] = species on record: Mus musculus; assay: Effect on the antagonism of nicotine-induced tonic-extensor convulsions (TE) in mice; outline: as §1
Mus musculus [6] = species on record: Mus musculus; assay: Effect on the potentiation of yohimbine-induced toxicity (Y) in aggregated mice; outline: as §1
Mus musculus [7] = species on record: Mus musculus; assay: Effect on the prolongation of hypoxic survival time (HS); outline: as §1
Mus musculus [8] = species on record: Mus musculus; assay: Effect on the potentiation of gamma-butyrolactone-induced sleep (gamma-B); outline: as §1
Mus musculus [9] = species on record: Mus musculus; assay: Effect on the antagonism of pentylenetetrazole-induced clonic convulsions (P)

| Compound | ED50 (Mus musculus [1]) | ED50 (Mus musculus [2]) | ED50 (Mus musculus [3]; Mus musculus, read-out: ED50) | ED50 (Mus musculus [4]; Mus musculus, read-out: ED50) | ED50 (Mus musculus [5]; Mus musculus, read-out: ED50) | ED50 (Mus musculus [6]) | ED50 (Mus musculus [7]) | ED50 (Mus musculus [8]) | ED50 (Mus musculus [9]) | ED50 (Mus musculus [3]) | ED50 (Mus musculus [4]) | ED50 (Mus musculus [5]) |
| --- | --- | --- | --- | --- | --- | --- | --- | --- | --- | --- | --- | --- |
| CN(C)CCCN1c2ccccc2CCc2ccccc21 [IMIPRAMINE] | 1 mg/kg | 1 mg/kg | 21 mg/kg | 7 mg/kg | 7 mg/kg | 4 mg/kg | > 50 mg/kg | 18 mg/kg | – | – | – | – |
| Cn1nc2n(c1=O)-c1ccc(Cl)cc1C(c1ccccc1Cl)=NC2 | – | – | – | 0.002 mg/kg | 0.002 mg/kg | – | 2.2 mg/kg | – | 0.14 mg/kg | – | – | – |
| CCN(CC)CCn1nc2n(c1=O)-c1ccc(Cl)cc1C(c1ccccc1Cl)=NC2 | > 100 mg/kg | > 100 mg/kg | 0.7 mg/kg | 0.1 mg/kg | 0.09 mg/kg | > 100 mg/kg | 4 mg/kg | 0.4 mg/kg | 0.45 mg/kg | – | – | – |
| CNCCCn1nc2n(c1=O)-c1ccc(Cl)cc1C(c1ccccc1Cl)=NC2 | > 50 mg/kg | > 50 mg/kg | > 50 mg/kg | 1.4 mg/kg | 1.4 mg/kg | > 50 mg/kg | 9 mg/kg | 25 mg/kg | 14.9 mg/kg | – | – | – |
| CN1CCN(CCCn2nc3n(c2=O)-c2ccc(Cl)cc2C(c2ccccc2Cl)=NC3)CC1 | 25 mg/kg | > 25 mg/kg | > 25 mg/kg | 0.5 mg/kg | 0.4 mg/kg | 25 mg/kg | > 30 mg/kg | 3.7 mg/kg | 3.7 mg/kg | – | – | – |
| CN(C)CCn1nc2n(c1=O)-c1ccc(Cl)cc1C(c1ccccc1)=NC2 | > 100 mg/kg | > 100 mg/kg | 6 mg/kg | 1.4 mg/kg | 0.89 mg/kg | > 100 mg/kg | 30 mg/kg | 5 mg/kg | 3.2 mg/kg | – | – | – |
| CN(C)CCCn1nc2n(c1=O)-c1ccc(Cl)cc1C(c1ccccc1)=NC2 | > 50 mg/kg | > 50 mg/kg | 40 mg/kg | 3.6 mg/kg | 3.6 mg/kg | > 50 mg/kg | > 50 mg/kg | 10 mg/kg | 32 mg/kg | – | – | – |
| CCN(CC)CCCCn1nc2n(c1=O)-c1ccc(Cl)cc1C(c1ccccc1Cl)=NC2 | 10.5 mg/kg | > 12.5 mg/kg | > 12.5 mg/kg | 0.8 mg/kg | 0.8 mg/kg | > 12.5 mg/kg | 7 mg/kg | 12.5 mg/kg | 4.4 mg/kg | – | – | – |
| CN1CCN(CCn2nc3n(c2=O)-c2ccc(Cl)cc2C(c2ccccc2Cl)=NC3)CC1 | 12.5 mg/kg | > 25 mg/kg | 3.1 mg/kg | – | – | > 25 mg/kg | 3.1 mg/kg | 0.2 mg/kg | 0.3 mg/kg | – | – | – |
| CC(CN(C)C)Cn1nc2n(c1=O)-c1ccc(Cl)cc1C(c1ccccc1Cl)=NC2 (stereo not given) | > 50 mg/kg | > 50 mg/kg | 7 mg/kg | 1.1 mg/kg | 1 mg/kg | > 50 mg/kg | 40 mg/kg | 2 mg/kg | – | – | – | – |
| CN(C)CCCn1nc2n(c1=O)-c1ccc(Cl)cc1C(c1ccccc1Cl)=NC2 | > 50 mg/kg | 7.4 mg/kg | 14.9 mg/kg | 1.1 mg/kg | 0.9 mg/kg | > 50 mg/kg | > 50 mg/kg | 2.2 mg/kg | 6.3 mg/kg | – | – | – |
| CCN(CC)CCn1nc2n(c1=O)-c1ccc(Cl)cc1C(c1ccccc1)=NC2 | > 50 mg/kg | > 50 mg/kg | 10 mg/kg | 1.3 mg/kg | 1.3 mg/kg | > 50 mg/kg | > 50 mg/kg | 1 mg/kg | 4 mg/kg | – | – | – |
| CN1C(=O)CN=C(c2ccccc2)c2cc(Cl)ccc21 [DIAZEPAM] | > 50 mg/kg | > 50 mg/kg | 2.6 mg/kg | 0.28 mg/kg | 0.28 mg/kg | > 50 mg/kg | 0.2 mg/kg | 0.035 mg/kg | 0.1 mg/kg | – | – | – |
| Cn1nc2n(c1=O)-c1ccc(Cl)cc1C(c1ccccc1)=NC2 | > 50 mg/kg | > 50 mg/kg | 3 mg/kg | 0.63 mg/kg | 0.63 mg/kg | > 50 mg/kg | – | – | 2.5 mg/kg | 2 mg/kg | 1.1 mg/kg | 1 mg/kg |
| O=c1n(CCCN2CCN(CCO)CC2)nc2n1-c1ccc(Cl)cc1C(c1ccccc1Cl)=NC2 | > 25 mg/kg | > 30 mg/kg | 12.5 mg/kg | 0.56 mg/kg | 0.5 mg/kg | > 25 mg/kg | 20 mg/kg | 2 mg/kg | 6.3 mg/kg | – | – | – |
| O=c1n(CCCN2CCN(c3ccccc3)CC2)nc2n1-c1ccc(Cl)cc1C(c1ccccc1Cl)=NC2 | > 50 mg/kg | > 50 mg/kg | > 50 mg/kg | 40 mg/kg | 40 mg/kg | > 50 mg/kg | > 50 mg/kg | > 50 mg/kg | > 50 mg/kg | – | – | – |
| CN1CCN(CCn2nc3n(c2=O)-c2ccc(Cl)cc2C(c2ccccc2)=NC3)CC1 | 14.9 mg/kg | > 50 mg/kg | 17.7 mg/kg | 8 mg/kg | 8 mg/kg | > 50 mg/kg | 10.5 mg/kg | 5.3 mg/kg | 8.8 mg/kg | – | – | – |
| Oc1nnc2n1-c1ccc(Cl)cc1C(c1ccccc1Cl)=NC2 | > 50 mg/kg | > 50 mg/kg | 1 mg/kg | 0.025 mg/kg | 0.025 mg/kg | > 50 mg/kg | > 50 mg/kg | 0.4 mg/kg | 0.08 mg/kg | – | – | – |
| CCN(CC)CCCn1nc2n(c1=O)-c1ccc(Cl)cc1C(c1ccccc1Cl)=NC2 | > 25 mg/kg | > 50 mg/kg | > 50 mg/kg | 1.3 mg/kg | 1.1 mg/kg | > 50 mg/kg | 10 mg/kg | 5.3 mg/kg | 8.8 mg/kg | – | – | – |
| CN(C)Cc1nnc2n1-c1ccc(Cl)cc1C(c1ccccc1)=NC2 [ADINAZOLAM] | 5.3 mg/kg | 5.3 mg/kg | 0.7 mg/kg | 0.13 mg/kg | 0.11 mg/kg | – | 5 mg/kg | 1.6 mg/kg | 0.9 mg/kg | – | – | – |
| Oc1nnc2n1-c1ccc(Cl)cc1C(c1ccccc1)=NC2 | > 50 mg/kg | > 50 mg/kg | 40 mg/kg | 1.6 mg/kg | 1.4 mg/kg | > 50 mg/kg | > 50 mg/kg | 6 mg/kg | 5.6 mg/kg | – | – | – |
